In ChEMBL document CHEMBL1139233, “Structure-activity relationships of cyclic peptide-based chemokine receptor CXCR4 antagonists: disclosing the importance of side-chain and backbone functionalities” (J Med Chem, 2007):
The source made the active and inactive calls. No cut-off for these calls is given here.

Columns and labels:
[1] = molecular target: T1, C-X-C chemokine receptor type 4 (Homo sapiens, UniProt P61073); experiment: Inhibition of [125I]SDF1 binding to CXCR4 transfected in CHO cells; format: cell-based
T1 sequence (P61073 whole entry): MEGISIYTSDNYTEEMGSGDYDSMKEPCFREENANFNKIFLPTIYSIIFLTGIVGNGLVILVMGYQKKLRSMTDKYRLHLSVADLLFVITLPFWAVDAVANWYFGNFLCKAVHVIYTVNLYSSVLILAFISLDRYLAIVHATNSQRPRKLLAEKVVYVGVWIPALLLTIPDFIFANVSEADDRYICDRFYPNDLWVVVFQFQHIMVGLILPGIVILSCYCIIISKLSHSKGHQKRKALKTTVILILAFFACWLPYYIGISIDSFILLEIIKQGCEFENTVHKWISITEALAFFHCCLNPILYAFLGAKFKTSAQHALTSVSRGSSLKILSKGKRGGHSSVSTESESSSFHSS
In short: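 CXCR4-expressing stable CHO transfectants were harvested with trypsin-EDTA, recovered 4-5 h in complete medium, and washed in cold PBS with 2 mg/mL BSA. Cells at 1 × 10⁷/mL were incubated with 0.1 nM [¹²⁵I]-SDF-1 for 2 h on ice with agitation. Bound label was separated by centrifugation through oil and gamma-counted.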

[2] = tested on: Human immunodeficiency virus 1; experiment: Inhibition of HIV1-induced cytopathogenicity in MT4 cells; format: functional, organism-based; details: Human immunodeficiency virus 1, MT4
In short: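 MT-4 cells were grown in RPMI 1640 with 10% heat-inactivated FCS and penicillin/streptomycin. Cells infected with HIV-1 IIIB (X4 strain) at MOI 0.01 were plated at 1.5 × 10⁴ cells/well with various compound concentrations. After 5 days at 37 °C in CO₂, viable cells were counted by MTT. EC50 for protection is the mean of ≥3 independent experiments.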

[3] = molecular target: T1, C-X-C chemokine receptor type 4; experiment: Antagonist activity against CXCR4 transfected in CHO cells upto 1 uM; format: functional, cell-based

| SMILES | IC50 [1] [nM] | EC50 [2] [nM] | also measured |
| --- | --- | --- | --- |
| N=C(N)NCCC[C@@H]1NC(=O)[C@H](CCCNC(=N)N)NC(=O)[C@@H](Cc2ccc(O)cc2)NC(=O)[C@@H]2CCCN2C(=O)[C@H](Cc2ccc3ccccc3c2)NC1=O | > 1000 |  |  |
| N=C(N)NCCC[C@@H]1NC(=O)[C@@H](CCCNC(=N)N)NC(=O)[C@@H](Cc2ccc(O)cc2)NC(=O)[C@H]2CCCCN2C(=O)[C@H](Cc2ccc3ccccc3c2)NC1=O | > 1000 |  |  |
| N=C(N)NCCC[C@@H]1NC(=O)[C@H](CCCNC(=N)N)NC(=O)[C@@H](Cc2ccc(O)cc2)NC(=O)[C@H]2CCCCN2C(=O)[C@H](Cc2ccc3ccccc3c2)NC1=O | > 1000 |  |  |
| CN1C(=O)[C@H](CCCNC(=N)N)NC(=O)[C@@H](CCCNC(=N)N)NC(=O)[C@@H](Cc2ccc(O)cc2)NC(=O)CNC(=O)[C@@H]1Cc1ccc2ccccc2c1 | 563 |  |  |
| CN1C(=O)[C@H](CCCNC(=N)N)NC(=O)[C@@H](Cc2ccc(O)cc2)NC(=O)CNC(=O)[C@H](Cc2ccc3ccccc3c2)NC(=O)[C@@H]1CCCNC(=N)N | 99 | 9530 |  |
| N=C(N)NCCC[C@@H]1NC(=O)[C@H](CCCNC(=N)N)NC(=O)[C@@H](Cc2ccc(O)cc2)NC(=O)CNC(=O)[C@H](Cc2ccc3ccccc3c2)NC1=O |  | 160 |  |
| C[C@@H]1NC(=O)[C@H](CCCNC(=N)N)NC(=O)[C@H](CCCNC(=N)N)NC(=O)[C@@H](Cc2ccc(O)cc2)NC(=O)CNC1=O | > 1000 | > 120000 |  |
| N=C(N)NCCC[C@@H]1NC(=O)[C@@H](CCCNC(=N)N)NC(=O)[C@@H](Cc2ccc(O)cc2)NC(=O)[C@@H]2CCCN2C(=O)[C@H](Cc2ccc3ccccc3c2)NC1=O | > 1000 |  |  |
| C[C@@H]1NC(=O)[C@H](CCCNC(=N)N)NC(=O)[C@@H](CCCNC(=N)N)NC(=O)[C@@H](Cc2ccc(O)cc2)NC(=O)CNC1=O | > 1000 | > 120000 |  |
| C[C@H]1NC(=O)[C@@H](Cc2ccc(O)cc2)NC(=O)CNC(=O)[C@H](Cc2ccc3ccccc3c2)NC(=O)[C@H](CCCNC(=N)N)NC1=O |  | 16000 |  |
| C[C@@H]1NC(=O)[C@H](Cc2ccc3ccccc3c2)NC(=O)[C@H](CCCNC(=N)N)NC(=O)[C@H](CCCNC(=N)N)NC(=O)[C@@H](Cc2ccc(O)cc2)NC1=O | 170 | 20000 |  |
| CN1C(=O)[C@H](CCCNC(=N)N)NC(=O)[C@H](CCCNC(=N)N)NC(=O)[C@@H](Cc2ccc(O)cc2)NC(=O)CNC(=O)[C@@H]1Cc1ccc2ccccc2c1 | 250 |  |  |
| N=C(N)NCCC[C@@H]1NC(=O)[C@@H](CCCNC(=N)N)NC(=O)[C@@H](Cc2ccc(O)cc2)NC(=O)[C@@H]2CCCCN2C(=O)[C@H](Cc2ccc3ccccc3c2)NC1=O | 640 |  |  |
| N=C(N)NCCC[C@@H]1NC(=O)[C@H](CCCNC(=N)N)NC(=O)[C@@H](Cc2ccc(O)cc2)NC(=O)[C@H]2CCCN2C(=O)[C@H](Cc2ccc3ccccc3c2)NC1=O | > 1000 |  |  |
| CN1C(=O)CNC(=O)[C@H](Cc2ccc3ccccc3c2)NC(=O)[C@H](CCCNC(=N)N)NC(=O)[C@H](CCCNC(=N)N)NC(=O)[C@H]1Cc1ccc(O)cc1 | 128 |  |  |
| N=C(N)NCCC[C@@H]1NC(=O)[C@@H](CCCNC(=N)N)NC(=O)[C@@H](Cc2ccc(O)cc2)NC(=O)CCNC(=O)[C@H](Cc2ccc3ccccc3c2)NC1=O | 350 | 38000 |  |
| C[C@H]1NC(=O)[C@H](Cc2ccc3ccccc3c2)NC(=O)[C@H](CCCNC(=N)N)NC(=O)[C@H](CCCNC(=N)N)NC(=O)[C@@H](Cc2ccc(O)cc2)NC1=O | 11 | 490 |  |
| N=C(N)NCCC[C@@H]1NC(=O)[C@@H](CCCNC(=N)N)NC(=O)[C@@H](Cc2ccc(O)cc2)NC(=O)[C@H]2CCCN2C(=O)[C@H](Cc2ccc3ccccc3c2)NC1=O | > 1000 |  |  |
| C[C@H]1NC(=O)CNC(=O)[C@H](Cc2ccc3ccccc3c2)NC(=O)[C@H](CCCNC(=N)N)NC(=O)[C@@H](CCCNC(=N)N)NC1=O | 130 | 29000 |  |

| SMILES | IC50 [1] [nM] | EC50 [2] [nM] | also measured |
| --- | --- | --- | --- |
| C[C@@H]1NC(=O)[C@@H](CCCNC(=N)N)NC(=O)[C@@H](Cc2ccc(O)cc2)NC(=O)CNC(=O)[C@H](Cc2ccc3ccccc3c2)NC1=O | > 1000 | 60000 |  |
| C[C@@H]1NC(=O)[C@H](Cc2ccc3ccccc3c2)NC(=O)CNC(=O)[C@@H](Cc2ccc(O)cc2)NC(=O)[C@H](CCCNC(=N)N)NC1=O |  |  | Activity [3]: inactive |
| N=C(N)NCCC[C@@H]1NC(=O)[C@H](CCCNC(=N)N)NC(=O)[C@@H](Cc2ccc(O)cc2)NC(=O)CCNC(=O)[C@H](Cc2ccc3ccccc3c2)NC1=O | 47 | 3000 |  |
| N=C(N)NCCC[C@@H]1NC(=O)[C@H](CCCNC(=N)N)NC(=O)[C@@H](Cc2ccc(O)cc2)NC(=O)[C@@H]2CCCCN2C(=O)[C@H](Cc2ccc3ccccc3c2)NC1=O | > 1000 |  |  |
| C[C@@H]1NC(=O)[C@H](Cc2ccc3ccccc3c2)NC(=O)CNC(=O)[C@@H](Cc2ccc(O)cc2)NC(=O)[C@@H](CCCNC(=N)N)NC1=O |  |  | Activity [3]: inactive |
| C[C@@H]1NC(=O)[C@H](CCCNC(=N)N)NC(=O)[C@@H](Cc2ccc(O)cc2)NC(=O)CNC(=O)[C@H](Cc2ccc3ccccc3c2)NC1=O | > 1000 | > 120000 |  |
| C[C@H]1NC(=O)CNC(=O)[C@H](Cc2ccc3ccccc3c2)NC(=O)[C@H](CCCNC(=N)N)NC(=O)[C@H](CCCNC(=N)N)NC1=O | > 1000 | 115000 |  |
| C[C@@H]1NC(=O)[C@@H](Cc2ccc(O)cc2)NC(=O)CNC(=O)[C@H](Cc2ccc3ccccc3c2)NC(=O)[C@H](CCCNC(=N)N)NC1=O |  | 12000 |  |
| C[C@@H]1NC(=O)CNC(=O)[C@@H](Cc2ccc(O)cc2)NC(=O)[C@@H](CCCNC(=N)N)NC(=O)[C@H](CCCNC(=N)N)NC1=O |  |  | Activity [3]: inactive |
| C[C@H]1NC(=O)[C@H](Cc2ccc3ccccc3c2)NC(=O)[C@H](CCCNC(=N)N)NC(=O)[C@@H](CCCNC(=N)N)NC(=O)[C@@H](Cc2ccc(O)cc2)NC1=O | 11 | 670 |  |
| C[C@@H]1NC(=O)[C@H](Cc2ccc3ccccc3c2)NC(=O)[C@H](CCCNC(=N)N)NC(=O)[C@@H](CCCNC(=N)N)NC(=O)[C@@H](Cc2ccc(O)cc2)NC1=O | 92 | 10000 |  |
| C[C@@H]1NC(=O)CNC(=O)[C@@H](Cc2ccc(O)cc2)NC(=O)[C@H](CCCNC(=N)N)NC(=O)[C@H](CCCNC(=N)N)NC1=O |  |  | Activity [3]: inactive |
| CN1C(=O)CNC(=O)[C@H](Cc2ccc3ccccc3c2)NC(=O)[C@H](CCCNC(=N)N)NC(=O)[C@@H](CCCNC(=N)N)NC(=O)[C@H]1Cc1ccc(O)cc1 | 157 |  |  |
| CN1CC(=O)N[C@H](Cc2ccc(O)cc2)C(=O)N[C@H](CCCNC(=N)N)C(=O)N[C@@H](CCCNC(=N)N)C(=O)N[C@@H](Cc2ccc3ccccc3c2)C1=O | 256 |  |  |
| CN1C(=O)[C@@H](Cc2ccc(O)cc2)NC(=O)CNC(=O)[C@H](Cc2ccc3ccccc3c2)NC(=O)[C@H](CCCNC(=N)N)NC(=O)[C@H]1CCCNC(=N)N | 3 | 88 |  |
| C[C@@H]1NC(=O)[C@H](CCCNC(=N)N)NC(=O)[C@H](CCCNC(=N)N)NC(=O)[C@@H](Cc2ccc(O)cc2)NC(=O)CN(C)C1=O |  |  | IC50 ([1]; cho): 167 nM |
| CN1C(=O)[C@@H](CCCNC(=N)N)NC(=O)[C@@H](Cc2ccc(O)cc2)NC(=O)CNC(=O)[C@H](Cc2ccc3ccccc3c2)NC(=O)[C@@H]1CCCNC(=N)N | 21 | 782 |  |
| N=C(N)NCCC[C@@H]1NC(=O)[C@@H](CCCNC(=N)N)NC(=O)[C@@H](Cc2ccc(O)cc2)NC(=O)CNC(=O)[C@H](Cc2ccc3ccccc3c2)NC1=O |  | 390 |  |
| CN1C(=O)[C@@H](Cc2ccc(O)cc2)NC(=O)CNC(=O)[C@H](Cc2ccc3ccccc3c2)NC(=O)[C@H](CCCNC(=N)N)NC(=O)[C@@H]1CCCNC(=N)N |  | 1400 |  |
